Measurements taken from the RNAGym collection of RNA variant scans (doi:10.1126/science.aae0568).
Variants at the floor of the assay were thinned out.

B1: tRNA (parent)
chain: GUUCCGUUGGCGUAAUGGUAACGCGUCUCCCUCCUAAGGAGAAGACUGCGGGUUCGAGUCCCGUACGGAACG

Variants of: B1
Experiment: yeast fitness relative to wild type (ratio to wild type); higher = fitter; tRNA-Arg(CCU), competitive growth, 37 C, YPD
How it was run: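 The tRNA-Arg(CCU) gene variants were made by chemical synthesis with a 3% per-site mutation rate at 69 sites and inserted at the native genomic locus of Saccharomyces cerevisiae. After pooling, the strains were competed in YPD at 37°C for 24 hours in six parallel replicates. Gene amplicons from the start population and each end population were read by 100-nucleotide paired-end sequencing, and Darwinian fitness relative to wild type was taken from genotype frequency changes. Genotypes needed ≥ 100 starting reads, and estimates < 0.5 were set to 0.5.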
For GUUCCGUUGGCGUAAUGGUAACGCGUCUCCCUCCUAGGGAGAAGACUGCGGGCUCGCGUCCCGUACGGAACG, the yeast fitness was at most 0.5.
GUUCCGUUGGCGUAAUGGUAACGCGUCUCCCUCCUAUGGAGAAGACUGCGGGUUCGCGUCCCGGACGGAACG gave a yeast fitness of at most 0.5.
In the case of GUUCCGUUGGCGUAAUGGUAACGCGUCUCCCUCCUAACGAGAAGACUGCGGGUUCGAGUCGCGUAUGGUACG, the yeast fitness is reported as at most 0.5.
In the case of GUUCCGUUGGCGUAAUGGUAACGCGUCUCCCUCCUAUGGAGAAGACUGCGGGUUCGAGUCCCGAACGGAACG, the yeast fitness is reported as 0.642.
GUUCCGUUGGCGUAAUGGUAACGCGUCUCCCUCCUAUGGAGAAGACUGUGGGUUCGAAUCCCGUACGGAACG gave a yeast fitness of 0.57.
For GUUCCGUUGGCGUAAUGGUAACGCGUCUCCCUCCUAACGAGAAGGCUGCGGGUUCGAGUCCCGUACGGAACG, the yeast fitness was 0.641.
For GUUCCGUUGGCGUAAUGGUAACGCGUCUCCCUCCUAUAGAGAAGACUGCGGGUUCGAGUCCCGUACGGAACG, the yeast fitness was 0.631.
Variant GUUCCGUUGGCGUAAUGGUAACGCGUCUCCCUCCUAAAGAGAAGACUGCGGGUUCGUGUCCCGUACGGAACG has a yeast fitness of 0.772.
With GUUCCGUUGGCGUAAUGGUAACGCGUCUCCCUCCUAUGGAGAAGACUGCGGGUUCGAGUCCCCUACGGCACG the yeast fitness was at most 0.5.
With GUUCCGUUGGCGUAAUGGUAACGCGUCUCCCUCCUAACGACGAGACUGCGGGUUCGAGUCCCGUGCGGAACG the yeast fitness was 0.503.
For GUUCCGUUGGCGUAAUGGUAACGCGUCUCCCUCCUAAAGAGAAGACUGCGGGUUCAAGUCCCGUACGGAACG, the yeast fitness was 1.02.
With GUUCCGUUGGCGUAAUGGUAACGCGUCUCCCUCCUAUGGAGAAGACUGCGGGUUCGAGUCGCGUACGGAACG the yeast fitness was 0.529.
For GUUCCGUUGGCGUAAUGGUAACGCGUCUCCCUCCUAAAGGGAAGACUGUGGGUUCGAGUCCCGUAAGGAACG, the yeast fitness was at most 0.5.
For GUUCCGUUGGCGUAAUGGUAACGCGUCUCCCUCCUAUGGAGAAGACUGCGGGUUCGAGUCCCGUCGGGAACG, the yeast fitness was at most 0.5.
With GUUCCGUUGGCGUAAUGGUAACGCGUCUCCCUCCUAGGGAGAAGACUGCGGGUUCGACUCCCGUACGGCACG the yeast fitness was 0.623.
For GUUCCGUUGGCGUAAUGGUAACGCGUCUCCCUCCUAUGGAGGAGUCUGCGGGUUCGAGUCCCGUACCGAACG, the yeast fitness was at most 0.5.
GUUCCGUUGGCGUAAUGGUAACGCGUCUCCCUCCUAACGAGAAGACUGCGGGUUCGAGUCCCGUACGGACCG showed a yeast fitness of 0.738.
Work on GUUCCGUUGGCGUAAUGGUAACGCGUCUCCCUCCUAUGGAGAAGACUGCGGGGUCAAGUCCCGUACGGACCG yielded a yeast fitness of at most 0.5.
For GUUCCGUUGGCGUAAUGGUAACGCGUCUCCCUCCUAUGGAGAAGACUGCGGGUUCGAGCCCCGUACGGAACG, the yeast fitness was 0.721.
Work on GUUCCGUUGGCGUAAUGGUAACGCGUCUCCCUCCUAACGAGAAGACUGCAGAUUUGAGUCCCGUACGGAACG yielded a yeast fitness of at most 0.5.
For GUUCCGUUGGCGUAAUGGUAACGCGUCUCCCUCCUAGGGAGAAGACUGCGGGCUCGAGUCCCGUACAGAACG, the yeast fitness was at most 0.5.
Variant GUUCCGUUGGCGUAAUGGUAACGCGUCUCCCUCCUAACGAGAAGACUCCGGGUUCGAGUCCCGUACGGAACG has a yeast fitness of 0.722.
For GUUCCGUUGGCGUAAUGGUAACGCGUCUCCCUCCUAAAGAGAAGACUGCGGGUCCGAGUCCCGUUCGGAACG, the yeast fitness was 0.581.
GUUCCGUUGGCGUAAUGGUAACGCGUCUCCCUCCUAAAGAGCAGACUGCGGGUCCGAGUCCCGUACGGCACG gave a yeast fitness of at most 0.5.
With GUUCCGUUGGCGUAAUGGUAACGCGUCUCCCUCCUAACGAGAUGGCUGCGGGUUCGAGUCCCGUACGGAACG the yeast fitness was at most 0.5.
Work on GUUCCGUUGGCGUAAUGGUAACGCGUCUCCCUCCUAGGGAGAAGACUGCGGGUUCGAGACCCGUACGGAACG yielded a yeast fitness of 0.663.
GUUCCGUUGGCGUAAUGGUAACGCGUCUCCCUCCUAAAGAGCAGACUGCGGGUCCGAGUCCGGUCAGGAACG showed a yeast fitness of at most 0.5.
Variant GUUCCGUUGGCGUAAUGGUAACGCGUCUCCCUCCUAUGGAGAAGACUGCGGGUUCGAGUCCCGUACAGAACG has a yeast fitness of 0.724.
With GUUCCGUUGGCGUAAUGGUAACGCGUCUCCCUCCUAUGGAGAAGUCUGCGGGUUCGAGUCCGGUACGGAACG the yeast fitness was at most 0.5.
For GUUCCGUUGGCGUAAUGGUAACGCGUCUCCCUCCUAGGGAGAAGACUGCGCGUUCGAGUCCCGUACGGAACG, the yeast fitness was 0.601.
Variant GUUCCGUUGGCGUAAUGGUAACGCGUCUCCCUCCUAUGGAGAAGACUGCGGGUUCGAGUCCCGUAAGGAACG has a yeast fitness of 0.528.
For GUUCCGUUGGCGUAAUGGUAACGCGUCUCCCUCCUAACGAGAGGACUGCGGGUUCGAGUCCGGUACGGAACG, the yeast fitness was at most 0.5.
Variant GUUCCGUUGGCGUAAUGGUAACGCGUCUCCCUCCUAUGGAGAAGACUGCGGGUUCGAGUCCCGUCCGGAACG has a yeast fitness of 0.739.
With GUUCCGUUGGCGUAAUGGUAACGCGUCUCCCUCCUAGGGAGAAGACUGCGGGUUCGAAUCCCGUACGGAACG the yeast fitness was 0.976.
GUUCCGUUGGCGUAAUGGUAACGCGUCUCCCUCCUAGGGAGAAGACUGCGGGUUCGACUCCCGUACGGAACG gave a yeast fitness of 0.719.
Variant GUUCCGUUGGCGUAAUGGUAACGCGUCUCCCUCCUAACGUGAAGACUGCGGGUCCGAGUCCCGUACGGAACG has a yeast fitness of at most 0.5.
In the case of GUUCCGUUGGCGUAAUGGUAACGCGUCUCCCUCCUAAAGAGAAGACUGCGGGUUCGAAUCCCGUACGGAACG, the yeast fitness is reported as 1.06.
With GUUCCGUUGGCGUAAUGGUAACGCGUCUCCCUCCUAACGAGAAGACUGCGGGUUCGGGUCCCGUACGGAACG the yeast fitness was 0.617.
GUUCCGUUGGCGUAAUGGUAACGCGUCUCCCUCCUAGGGAGAAGACAGCGGGUUAGACUCCCGUACGGAACG showed a yeast fitness of at most 0.5.
Work on GUUCCGUUGGCGUAAUGGUAACGCGUCUCCCUCCUAGGGAGAAGACUGCGGAUUGGAGUCCCGUACGGAACG yielded a yeast fitness of 0.516.
In the case of GUUCCGUUGGCGUAAUGGUAACGCGUCUCCCUCCUAUGGAGAAGACUGCGGGUUCGAGUCCCGUACGGAUCG, the yeast fitness is reported as 0.655.
GUUCCGUUGGCGUAAUGGUAACGCGUCUCCCUCCUAAAGAGACGACUGCGGGUUCGAGUCCCGUCCGGAACG showed a yeast fitness of at most 0.5.
GUUCCGUUGGCGUAAUGGUAACGCGUCUCCCUCCUAGGGAGAAGACUGCGGGUUCGAGUCCCCUUCGGAACG gave a yeast fitness of at most 0.5.
Work on GUUCCGUUGGCGUAAUGGUAACGCGUCUCCCUCCUAACGAGAAGACUGCGGGUUCGAGUUCCGUAGGGAACG yielded a yeast fitness of at most 0.5.
Work on GUUCCGUUGGCGUAAUGGUAACGCGUCUCCCUCCUAACGAGAGGACUGCGGGUUCGAGUUCUGUACGGACCG yielded a yeast fitness of at most 0.5.
GUUCCGUUGGCGUAAUGGUAACGCGUCUCCCUCCUAAAGAGAAGACUGCGGGUUCGAGUCCUGUACGGAUCG showed a yeast fitness of 0.577.
Work on GUUCCGUUGGCGUAAUGGUAACGCGUCUCCCUCCUAACGAGAAGAAUGCGGGUUCGAGUCCGGUAUGGAACG yielded a yeast fitness of at most 0.5.
Work on GUUCCGUUGGCGUAAUGGUAACGCGUCUCCCUCCUAAAGAGAAGACUGCGGGUUCGAGUCCCGUACGGCACG yielded a yeast fitness of 0.847.
With GUUCCGUUGGCGUAAUGGUAACGCGUCUCCCUCCUAUGGAGAAGACUGCGGGUUUGAGUCGCGUUCGGAACG the yeast fitness was at most 0.5.
Variant GUUCCGUUGGCGUAAUGGUAACGCGUCUCCCUCCUAACGAGAAGACUGCGGGUUCGAGUCCUGUGCGGAACG has a yeast fitness of 0.502.
For GUUCCGUUGGCGUAAUGGUAACGCGUCUCCCUCCUAAAGAGAAGACUGCGGGUUCGACUCCCGUAUGGAACG, the yeast fitness was 0.588.
For GUUCCGUUGGCGUAAUGGUAACGCGUCUCCCUCCUAGGGAGAAGACUGCGGGUUCGAGUCCCGUACAGAACG, the yeast fitness was 0.819.
In the case of GUUCCGUUGGCGUAAUGGUAACGCGUCUCCCUCCUAUGGAGAAGACUGCGGGUUCGAAUCCCGUACGGAACG, the yeast fitness is reported as 0.767.
In the case of GUUCCGUUGGCGUAAUGGUAACGCGUCUCCCUCCUAUGGAGAAGACUGCGGGUUGGAGUCCCGUACGCAACG, the yeast fitness is reported as at most 0.5.
For GUUCCGUUGGCGUAAUGGUAACGCGUCUCCCUCCUAUGGCGAAGACUGCGAGUUCGAGUCCCGUACGGAACG, the yeast fitness was 0.687.
Variant GUUCCGUUGGCGUAAUGGUAACGCGUCUCCCUCCUAACGCGAAGACUGCGCGUUCGAGUCCUGUACGGUACG has a yeast fitness of at most 0.5.
Variant GUUCCGUUGGCGUAAUGGUAACGCGUCUCCCUCCUAACCAGAAGAUUGCGGGUUCGAGUCCCGUACGGUACG has a yeast fitness of at most 0.5.
Work on GUUCCGUUGGCGUAAUGGUAACGCGUCUCCCUCCUAACGAGAAGACUGCGGGUUCGAGUCCCGUACGGUUCG yielded a yeast fitness of at most 0.5.
Variant GUUCCGUUGGCGUAAUGGUAACGCGUCUCCCUCCUAUGGAGAAGACUGCGGGUACGAGUCCCGUACGGAACG has a yeast fitness of at most 0.5.
Variant GUUCCGUUGGCGUAAUGGUAACGCGUCUCCCUCCUAGGGAGAACACUGCGGGUUCGUGUCCCGUACGCAACG has a yeast fitness of 0.512.
GUUCCGUUGGCGUAAUGGUAACGCGUCUCCCUCCUAUGGAGAAGACUGUGGGUUCGAGUCGCGUACGGAACG showed a yeast fitness of at most 0.5.
GUUCCGUUGGCGUAAUGGUAACGCGUCUCCCUCCUAAAGAGAAGACUGCGGGUACGAGUCCCGUACGGAACG showed a yeast fitness of 0.628.
With GUUCCGUUGGCGUAAUGGUAACGCGUCUCCCUCCUAACGAGAAGACUGCCGGUUCGAGUCCCGUACGGAACG the yeast fitness was 0.562.
In the case of GUUCCGUUGGCGUAAUGGUAACGCGUCUCCCUCCUAUGGAGAAAACUGCGGGUUCGAGUCCCGUUCGGAACG, the yeast fitness is reported as at most 0.5.
Variant GUUCCGUUGGCGUAAUGGUAACGCGUCUCCCUCCUAAAGAGAAGACCGCGGGUUCGAGUCCCGUACGGAACG has a yeast fitness of 0.837.
With GUUCCGUUGGCGUAAUGGUAACGCGUCUCCCUCCUAAAGUGAAGACUGCCGGUUCGAGUGCCGUACGGAGCG the yeast fitness was 0.526.
Work on GUUCCGUUGGCGUAAUGGUAACGCGUCUCCCUCCUAAAGAGAAGACUGCGGGUUCGACUCCCGUACGGAUCG yielded a yeast fitness of 0.748.
With GUUCCGUUGGCGUAAUGGUAACGCGUCUCCCUCCUAUGGAGAAGUCCGCGGGUUCGAGUCCGGUACGGAACG the yeast fitness was at most 0.5.
GUUCCGUUGGCGUAAUGGUAACGCGUCUCCCUCCUAACGAGAAGACUGCGGGUUCGAGUUCCCUGCGGAACG gave a yeast fitness of at most 0.5.
Work on GUUCCGUUGGCGUAAUGGUAACGCGUCUCCCUCCUAACGAGAAGACUCCGGGUUCGAGUCCCCUACGGAACG yielded a yeast fitness of 0.574.
With GUUCCGUUGGCGUAAUGGUAACGCGUCUCCCUCCUAAAGAGAUGACUGCGGGUUCAAGUCCCGUACGGAACG the yeast fitness was 0.596.
For GUUCCGUUGGCGUAAUGGUAACGCGUCUCCCUCCUAUGGAGAAGACUGCGGGUUCGAGUCCCAUACGGAACG, the yeast fitness was 0.642.
In the case of GUUCCGUUGGCGUAAUGGUAACGCGUCUCCCUCCUAACGAGAAGACUGCGGGUUCGAGUCCCGUACGGAACG, the yeast fitness is reported as 0.806.
For GUUCCGUUGGCGUAAUGGUAACGCGUCUCCCUCCUAAAGAGAAGACUGCGGGUUCGAGUCCCGUACGGAACG, the yeast fitness was 1.02.
Variant GUUCCGUUGGCGUAAUGGUAACGCGUCUCCCUCCUAUGGAGAAGACUGAGGGUUCGAGUCCCGUUCGGAACG has a yeast fitness of at most 0.5.
